Screening data: PubChem, several laboratories
procasp3 activ: procaspase-3 (human) activation; P42574; recombinant procaspase-3 D3A, Ac-DEVD-pNA absorbance 405 nm; activation, % at 8.5 µM; actives 0.11% (n = 330,000);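 active means activation above the mean of all tested compounds plus 3 SD, cut at about 21% in these data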;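 further: 0% = DMSO alone and 100% = DMSO wells spiked with extra 5 µM PC-3 D3A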
Target sequence (P42574 whole entry D9A/D28A/D175A): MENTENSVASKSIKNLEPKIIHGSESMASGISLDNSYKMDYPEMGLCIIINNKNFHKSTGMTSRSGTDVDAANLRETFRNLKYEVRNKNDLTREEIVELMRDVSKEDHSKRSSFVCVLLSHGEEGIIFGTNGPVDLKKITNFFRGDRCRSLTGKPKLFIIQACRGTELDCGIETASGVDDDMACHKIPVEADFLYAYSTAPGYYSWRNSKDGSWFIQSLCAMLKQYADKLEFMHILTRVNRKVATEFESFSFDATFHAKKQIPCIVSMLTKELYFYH
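Test system: Procaspase-3 D3A mutant, all three cleavage aspartates alanine | Dosing: Single dose, 8.5 µM nominal compound, 0.8% DMSO | Schedule: 1 h preincubation, 2 h reaction | Technique: 405 nm absorbance of p-nitroaniline, reads at 0 and 120 min | Repeats: One well per compound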
MsrA act: activates bovine MsrA enzyme; purified bovine MsrA, absorbance read-out; AID 602163; actives 0.3% (n = 360,000); activation, % at 10.6 µM; in the data active means activation above about 7.5%;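 further: 0% = vehicle and 100% = reference activator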
procasp7 counter: activates human procaspase-7, counter-screen for procaspase-3 activators. recombinant procaspase-7, Ac-DEVD-pNA absorbance 405 nm; D23A/D198A/D206A triple mutant, cannot self-cleave; scale: DMSO 0, 5 µM enzyme 100. actives 0.093% (n = 330,000). AID 463210. activation, % at 8.5 µM. P55210;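 active means percent activation above the screen-wide mean plus 3 SD, cut at about 25% in these data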
Target sequence (P55210 whole entry D23A/D198A/D206A): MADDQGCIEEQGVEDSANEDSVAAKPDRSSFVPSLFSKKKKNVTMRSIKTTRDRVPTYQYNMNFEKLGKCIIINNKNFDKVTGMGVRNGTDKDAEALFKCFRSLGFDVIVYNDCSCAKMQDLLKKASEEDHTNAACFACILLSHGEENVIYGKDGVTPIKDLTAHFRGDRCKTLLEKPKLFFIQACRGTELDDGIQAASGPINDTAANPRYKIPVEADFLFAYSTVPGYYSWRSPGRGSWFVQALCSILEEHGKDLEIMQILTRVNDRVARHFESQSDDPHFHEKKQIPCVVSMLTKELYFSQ
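System: Procaspase-7 triple mutant (PC-7 D3A); measure: % activation from two-timepoint absorbance difference, scaled to controls; times: 1 h compound preincubation, 2 h substrate cleavage, 25 °C; also added: Ac-DEVD-pNA substrate, 400 µM as added; measured by: Epi-absorbance of released pNA at 405 nm, two timepoints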
A1 inh: inhibitors of the anti-apoptotic protein A1, read as caspase activation; MEF A1-2A-BIM cells, Caspase-Glo 3/7 luminescence, 3 h; percent of clofoctol response, vehicle zero; caspase activation, % (no concentration beside the values); actives 0.066% (n = 330,000);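 active means over half of replicate activation scores above 10%, or exactly half above 10 with the replicate mean above 10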
MsrA inh: bovine MsrA inhibition. inhibition, % at 15.5 µM. purified bovine MsrA, absorbance read-out. actives 0.75% (n = 360,000);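 further: 0% = vehicle wells with enzyme and 100% = reference inhibitor wells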
MsrA inh confirm: bovine MsrA inhibition, confirmed; shares compounds with MsrA inh; purified bovine MsrA, absorbance read-out; inhibition, % at 15.5 µM; actives 41% (n = 2,300); AID 651822;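 further: coupled to thioredoxin reductase with NADPH and selenocystamine and DMSO as substrate; 0% = vehicle only and 100% = full effect of reference inhibitor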
* marks the source's active call; other numbers are inactive results; nt = no result shown. Most compounds without a hit are left out; they make up all but 1.2% or so of the library. Unless noted, no stated cut-off is given here; in the data, active means inhibition above about 4.5%; inactive means the rest.

SMILES | procasp3 activ | MsrA act | procasp7 counter | A1 inh | MsrA inh | MsrA inh confirm
NC(=O)c1ccsc1NC(=O)c1coc2ccccc2c1=O | -1 | -11 | 1 | -12 | 4.7* | 1
COC(=O)C1=C(C)N(Cc2cccc(C(F)(F)F)c2)C(=NCc2cc(OC)c(OC)c(OC)c2)NC1c1ccc(Cl)cc1 (configuration not stated) | nt | nt | nt | nt | -1 | nt
O=C(NCc1ccccc1)[C@@H]1CCCN1C(=O)[C@H]1CCCN1C(=O)c1cccc(F)c1 | nt | nt | nt | nt | 1 | nt
COC(=O)c1ccccc1-c1cn(C)c2ccccc2c1=O | -5 | -2 | 0 | 0 | 2 | nt
CC(=O)Nc1cc(-c2cccc(C(=O)N(C)C)c2)cn2c(-c3ccc(F)c(Cl)c3)cnc12 | nt | -3 | nt | nt | -1 | nt
O=C(N/N=C/c1cn(-c2cccs2)nc1-c1ccccc1)c1ccccc1O | -2 | -6 | 1 | -1 | 5.5* | 2
Nc1ccc2nn(-c3cccc4ccccc34)nc2c1 | 5 | -3 | 5 | 1 | 0 | nt
OC(c1ccccc1)(c1ccccc1)C1CCN(CCCOc2ccc(-c3ccc(F)cc3F)cc2)CC1 | nt | nt | nt | nt | 1 | nt
CCCCOCC1CN(CCCC)S(=O)(=O)c2c(cccc2N2CCCC2)O1 (configuration not stated) | nt | nt | nt | nt | 0 | nt
N#Cc1c(SCC(=O)Nc2nccs2)sc2c(O)cc(=O)[nH]c12 | -26 | -5 | -22 | 0 | 4.9* | 2
Cc1sc(NC(=O)/C=C/c2ccc3c(c2)OCO3)nc1-c1ccccc1 | 10 | 0 | 7 | 0 | 0 | nt
CCCc1c(C(=O)N/N=C/c2ccc(C)o2)nnn1-c1nonc1N | nt | -9 | nt | nt | 5.0* | 4.6*
O=C(O)c1ccccc1NS(=O)(=O)c1ccc(NN=Cc2ccccc2F)c([N+](=O)[O-])c1 | 0 | -7 | 3 | 2 | 5.3* | 3
CCOC(=O)c1cc(C(=O)OCC)c(=O)[nH]c1N1CCCC1 | -5 | -11 | -3 | 0 | 6.8* | 4
COC(=O)CSC1=C(C#N)C(=O)NC(c2ccccc2)S1 (configuration not stated) | -3 | -19 | -4 | -1 | 6.1* | 4.8*
Cc1cccc(C)c1NC(=O)/C(C#N)=C/c1cccs1 | 6 | -9 | 5 | -1 | 6.9* | 4
C[C@@H]1CN([C@@H](C)CO)C(=O)CCCn2cc(nn2)CO[C@H]1CN(C)C(=O)Nc1ccc(C(C)(C)C)cc1 | nt | nt | nt | nt | -1 | nt
Cc1ccnc(N2C(=O)c3cccc4c([N+](=O)[O-])ccc(c34)C2=O)c1 | -3 | 0 | 2 | 0 | 12* | 8.6*
COc1cc(/C=N/NC(=O)C(=O)NCc2ccco2)cc(Br)c1O | 5 | -7 | -6 | 1 | 6.0* | 4
COc1ccc(NC(=O)CN2CCN(C(=O)N3CCOCC3)CC2)cc1 | -22 | -12 | -4 | 1 | 0 | nt
Cn1cc(/C=C(\NC(=O)c2ccccc2)C(=O)NCCCN2CCOCC2)c2ccccc21 | 1 | -6 | 6 | 1 | 6.8* | 5.3*
CCOC(=O)N1CCN(C(=O)C[C@H]2C[C@@]3(C(=O)OC)C(=C[C@H](C(C)(C)C)O[C@@H]3C)N(Cc3ccccc3)C2=O)CC1 | nt | nt | nt | nt | 0 | nt
CC1=C(C(=O)N(C)C)CC(CC(=O)NC2CCCC2)C(=O)N1Cc1ccc(F)cc1 (configuration not stated) | nt | 4 | nt | nt | -1 | nt
O=C(N/N=C/c1ccc(O)c([N+](=O)[O-])c1)c1ccncc1 | -3 | -5 | -2 | -10 | 5.6* | 4.9*
Cc1cccc(NC(=S)N(CCN(C)C)Cc2cc3cc(C)cc(C)c3[nH]c2=O)c1 | 1 | -4 | 11 | 1 | 0 | nt
SMILES | procasp3 activ | MsrA act | procasp7 counter | A1 inh | MsrA inh | MsrA inh confirm
O=C(O)c1cccc(-c2csc(C(O)c3ccccc3)n2)c1 (configuration not stated) | nt | -4 | nt | nt | 0 | nt
COc1ccccc1/C=N/NC(=O)CN(C1=NS(=O)(=O)c2ccccc21)c1ccccc1 | 3 | -9 | 4 | 0 | 6.1* | 1
O=C(O)c1cccc(Nc2nc(-c3cccnc3)nc3ccccc23)c1 | 4 | -3 | 13 | -1 | 5.6* | 2
Cc1cnc(C(=O)OCC(=O)N2CCN(S(=O)(=O)c3ccc(Cl)cc3)CC2)cn1 | 12 | -3 | -6 | 0 | 0 | nt
CSc1nc(N)c2c(n1)OC(N)=C(C#N)C2c1cccnc1 (configuration not stated) | 4 | -9 | 0 | 0 | 1 | nt
N#CC1=C(N)Oc2c(O)cc3ccccc3c2C1c1ccsc1 (configuration not stated) | 4 | -4 | 1 | -1 | 8.5* | 10*
CCOC(=O)C(=CNc1ccc(C#N)cc1)C(=O)OCC | -1 | -8 | 4 | 0 | 7.1* | 5.5*
CN(C)c1ccc(/C=N/NC(=O)c2nonc2N)cc1[N+](=O)[O-] | 1 | -5 | 1 | -4 | 4.9* | 4
CCCCCCc1cc2cc(C(N)=O)c(=N)oc2cc1O | 1 | nt | 2 | 0 | nt | nt
Nc1ccc2nc(-c3ccccc3)[nH]c2c1 | 2 | -3 | 7 | -8 | 3 | nt
N#Cc1[nH]nc2nc[nH]c(=O)c12 | nt | nt | nt | nt | 0 | nt
Nc1ccn([C@@H]2O[C@H](C(=O)N3CCSC3)[C@@H](O)[C@H]2O)c(=O)n1 | nt | -3 | nt | nt | -1 | nt
Cc1cc(-c2nc3ncccc3o2)ccc1N | -6 | -5 | -1 | -3 | 6.5* | 6.6*
C[C@]12Cc3ccccc3C1CC1=N[C@@H](c3ccc(C(F)(F)F)cc3)O[C@@]13C[C@@H]2C(=O)N3C1CCN(Cc2ccccc2)CC1 (some centres not stated) | nt | nt | nt | nt | -1 | nt
CCOC(=O)c1cc(C(C)=O)c(=O)n(C)c1N | -7 | -5 | -4 | -1 | 5.9* | 4.8*
CCCC(=O)N1CCCC1(C)C(=O)Nc1cc(C)ccc1C (configuration not stated) | nt | -4 | nt | nt | -1 | nt
COc1ccc(S(=O)(=O)CCC(=O)N2CCN(c3ccc(C(C)=O)cc3)CC2)cc1 | -2 | -4 | 14 | 0 | 4.7* | 3
CC(/C=N/NC(=O)c1nnn(-c2nonc2N)c1CN(C)C)=C\c1ccco1 | -2 | -3 | 9 | -1 | 6.2* | 7.3*
Cc1cccc(N/C=C/C(=O)c2ccc(Cl)cc2)c1 | -14 | -1 | -19 | -10 | 2 | nt
N#C/C(=C/c1ccc(Br)o1)C(N)=O | -1 | -4 | -9 | 0 | 4.7* | 5.5*
Nc1ncc([N+](=O)[O-])cc1Br | 6 | -11 | 0 | 1 | 5.4* | 2
C=CCN1C(=O)C(CC(=O)O)SC1=Nc1ccc(C(=O)O)cc1 (configuration not stated) | 0 | -5 | -13 | 0 | -1 | nt
COc1ccc(S(=O)(=O)Nc2cc(Sc3ncn[nH]3)c(O)c3ccccc23)cc1 | nt | nt | nt | nt | 64* | 0
